Among the data in ChEMBL document CHEMBL1250420, “Identification of chalcones as in vivo liver monofunctional phase II enzymes inducers” (Bioorg Med Chem, 2010) are Stability and Activity values, retold here.

Data set [1] concerns Liver microsomes. Description: Metabolic stability in rat liver microsome in presence of NADPH. The class given is ADME. In outline:
(§1)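 Female Wistar rat liver microsomes (100,000 × g pellet) at 1 mg/mL protein with 400 µM flavonoid (DMSO <1%). Incubated 0.5 h at 37 °C, with or without an NADPH-generating system (MgCl2, NADP+, glucose 6-phosphate, G6PDH) in 0.1 M phosphate pH 7.4, 1.5 mM EDTA. Heat-inactivated control included; triplicate; read by UV spectra and chromatography.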

Another data set deals with HT-29. Description: Cytotoxicity against human HT-29 cells. The class given is functional, cell-based.
The subject of data set [2] is Rattus norvegicus. Description: Toxicity in Sprague-Dawley rat assessed as haemoglobin level at 10 mg/kg/day, po (RVb = 15.1 +/- 4.1 g/L). Conditions: in vivo.
In a further data set the test system is MCF7. Description: Cytotoxicity against human MCF7 cells. The class given is functional, cell-based.
In data set [3] the test system is Liver microsomes. The experiment in a line: Metabolic stability in rat liver microsome. It is filed as ADME. In a few lines:
as §1
A general note: Liver microsomes are vesicles of endoplasmic reticulum, rich in cytochrome P450 enzymes.

Data set [4] relates to Rattus norvegicus. The experiment in a line: Induction glutathione-CYP1A1 in rat liver at 15 mg/kg, po qd by EROD assay.
Data set [5] relates to Rattus norvegicus. The experiment in a line: Toxicity in Sprague-Dawley rat assessed as glutamic-oxalate transaminase level at 10 mg/kg/day, po (RVb = 71.4 +/- 7.8 U/L). Conditions: in vivo.
The target of data set [6] is T1, Quinone oxidoreductase (Homo sapiens) (UniProt Q08257).
T1 sequence (whole entry): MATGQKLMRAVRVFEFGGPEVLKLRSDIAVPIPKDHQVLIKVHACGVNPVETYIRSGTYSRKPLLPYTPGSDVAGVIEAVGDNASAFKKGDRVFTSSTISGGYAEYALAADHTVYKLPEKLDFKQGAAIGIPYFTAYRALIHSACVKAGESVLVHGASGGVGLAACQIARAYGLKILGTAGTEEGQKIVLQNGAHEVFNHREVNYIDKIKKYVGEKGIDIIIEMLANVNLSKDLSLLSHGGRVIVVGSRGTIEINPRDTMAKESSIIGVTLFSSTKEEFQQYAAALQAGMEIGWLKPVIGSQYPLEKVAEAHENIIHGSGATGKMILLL
Description: Induction of quinone reductase activity in human MCF7 cells. It is filed as cell-based. In outline: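 QR induction in MCF-7 tumour cells at 40 µM, a level chosen from a flavone dose–response; result given as ratio of QR specific activity, treated/control.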

The test system of a further data set is TK-10. The experiment in a line: Cytotoxicity against human TK10 cells. It is filed as functional, cell-based.
For data set [7], the system named is Rattus norvegicus. Description: Toxicity in Sprague-Dawley rat assessed as change in body weight at 10 mg/kg/day, po. Conditions: in vivo.
Data set [8] concerns Rattus norvegicus. Description: Toxicity in Sprague-Dawley rat assessed as leucocyte level at 10 mg/kg/day, po. As to conditions: in vivo.
The subject of data set [9] is Rattus norvegicus. Description: Induction glutathione-S-transferase activity in rat liver at 15 mg/kg, po qd.
Data set [10] relates to Rattus norvegicus. Description: Toxicity in Sprague-Dawley rat assessed as glutamic-pyruvate level at 10 mg/kg/day, po (RVb = 22.8 +/-13.2 U/L). As to conditions: in vivo.
In data set [11] the test system is Rattus norvegicus. Description: Induction of quinone reductase activity in rat liver at 22.5 mg/kg, po qd. The class given is functional. As to conditions: dose 15.0 mg/kg, in the assay text read “at 15.0 mg/kg” for “at 22.5 mg/kg”. In outline:
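Oral dosing for 15 days over 3 weeks, then liver QR read as loss of 600 nm absorbance of DCPIP (80 µM) with 0.2 mM NADH, 5 µM FAD, 25 mM Tris–HCl pH 7.4, 6% BSA, 0.01% Tween 20. Specific activity expressed as % change from basal-diet control, n = 5, means ± SE, Student's t-test.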

The source made the active and inactive calls. No cut-off for these calls is given here.

With `O=C(/C=C/c1ccc(Br)cc1)c1ccccc1O`, the Stability entry in the data set with Liver microsomes [1] and in the data set with Liver microsomes [3] was “Stable” throughout. Also, the outcome in the data set on HT-29, in the data set on MCF7 and in the data set on TK-10 was inactive. Moreover, the Activity in the data set on Rattus norvegicus [2] is 8.4 g/L; in the data set with Rattus norvegicus [4], -80%; in the data set with Rattus norvegicus [5] it was 61.7 U/L; with Rattus norvegicus [7], “Non-toxic”; with Rattus norvegicus [8] it was 7700 µL⁻¹; in the data set on Rattus norvegicus [9], -30%. The figures for the Activity in the data set with Rattus norvegicus [10] and in the data set with Rattus norvegicus [11] were 26 U/L and 128%, respectively. Moreover, the outcome in data set [6] was Active.
